From BindingDB's records for doi:10.1016/j.bmcl.2005.09.030 (Institut Henri Beaufour, 2005)

Target: T1, M-phase inducer phosphatase 3 (Homo sapiens, UniProt P30307)
T1 sequence (P30307 whole entry): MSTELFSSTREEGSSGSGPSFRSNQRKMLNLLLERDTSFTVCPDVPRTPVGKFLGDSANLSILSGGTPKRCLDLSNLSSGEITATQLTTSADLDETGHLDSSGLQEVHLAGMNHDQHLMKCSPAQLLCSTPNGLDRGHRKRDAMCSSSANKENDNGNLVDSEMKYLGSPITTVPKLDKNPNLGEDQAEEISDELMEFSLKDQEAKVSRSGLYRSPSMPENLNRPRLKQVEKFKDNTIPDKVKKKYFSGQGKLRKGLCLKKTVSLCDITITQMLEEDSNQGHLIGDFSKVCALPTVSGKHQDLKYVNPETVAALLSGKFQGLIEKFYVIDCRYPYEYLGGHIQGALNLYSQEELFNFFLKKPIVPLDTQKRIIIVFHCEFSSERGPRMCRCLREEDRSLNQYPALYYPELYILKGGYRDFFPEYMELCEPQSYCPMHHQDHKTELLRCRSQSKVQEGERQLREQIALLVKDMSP
Experiment: Inhibitory activity against recombinant CDC25C
Outline: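 Recombinant maltose binding protein (MBP)-CDC25C fusion enzyme, with 3-O-methylfluorescein phosphate (OMFP) as substrate. IC50 given as mean ± SEM from at least two, usually three, independent experiments.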

| Structure (SMILES) | IC50 |
| --- | --- |
| CCc1nc2c(O)cc(N=CCN(C)C)c(O)c2[nH]1 [5-(2-(dimethylamino)ethylamino)-2-ethyl-1H-benzo[d]imidazole-4,7-dione] | 12000 nM |
| CN(C)CC=Nc1cc(O)c2nn(-c3ccccc3)cc2c1O [5-(2-(dimethylamino)ethylamino)-2-phenyl-2H-indazole-4,7-dione] | 12000 nM |
| CN(C)CC=Nc1cc(O)c2cn(-c3ccccc3)nc2c1O [6-(2-(dimethylamino)ethylamino)-2-phenyl-2H-indazole-4,7-dione] | 12000 nM |

Compounds with a lower IC50, results first:

| IC50 | Structure (SMILES) |
| --- | --- |
| 230 nM | CN(C)CC=Nc1cc(O)c2oc(-c3ccccc3)nc2c1O [5-(2-(dimethylamino)ethylamino)-2-phenylbenzo[d]oxazole-4,7-dione] |
| 230 nM | CN(C)CC=Nc1cc(O)c2nc(-c3ccccc3)oc2c1O [6-(2-(dimethylamino)ethylamino)-2-phenylbenzo[d]oxazole-4,7-dione] |
| 130 nM | CCc1nc2c(O)c(N=CCN(C)C)cc(O)c2o1 [5-(2-(dimethylamino)ethylamino)-2-ethylbenzo[d]oxazole-4,7-dione] |
| 130 nM | CCc1nc2c(O)cc(N=CCN(C)C)c(O)c2o1 [6-(2-(dimethylamino)ethylamino)-2-ethylbenzo[d]oxazole-4,7-dione] |
